Assay results as given in ChEMBL document CHEMBL1154326 (J Med Chem, 2009).
Activity calls are given as the source filed them. The calls are words filed in the database; no cut-off is given here.

Columns and labels:
Histamine H1 receptor [1] = molecular target: T1, Histamine H1 receptor (Homo sapiens, UniProt P35367); test: Displacement of [3H]mepyramine from human histamine H1 receptor expressed in Sf9 cells
Outline: (§1)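 Competition binding on Sf9 membranes in 12.5 mM MgCl2, 1 mM EDTA, 75 mM Tris/HCl pH 7.4. Protein per tube: 50 μg (H1R, H3R), 120 μg (H4R), 250 μg (H2R). […] 60 min at 25 °C with shaking; PEI-treated GF/C filtration, cold washes, scintillation counting; one-site fits, duplicates.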

Homo sapiens [2] = species on record: Homo sapiens; test: Selectivity for human histamine H4 receptor over human histamine H1 receptor by radioligand displacement assay
Homo sapiens [3] = species on record: Homo sapiens; test: Selectivity for human histamine H4 receptor over human histamine H2 receptor by radioligand displacement assay
Homo sapiens [4] = species on record: Homo sapiens; test: Selectivity for human histamine H4 receptor over human histamine H3 receptor by steady-state GTPase assay
Histamine H4 receptor [5] = molecular target: T2, Histamine H4 receptor (Homo sapiens, UniProt Q9H3N8); test: Displacement of [3H]histamine from human histamine H4 receptor expressed in Sf9 cells; outline: as §1
Histamine H3 receptor [6] = molecular target: T3, Histamine H3 receptor (Homo sapiens, UniProt Q9Y5N1); test: Antagonist activity at human histamine H3 receptor expressed in Sf9 cells coexpressing Gialpha-2-Gbeta-1-gamma-2 and RGS4 proteins protein by steady-state GTPase assay; format: functional
Outline: (§2)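 Antagonist-mode steady-state GTPase assay in Sf9 membranes: H1R coexpressed with RGS4; H2R as GsαS fusion; H3R coexpressed with Giα2/Gβ1γ2/RGS4; H4R as RGS19 fusion with Giα2/Gβ1γ2. […] MgCl2: H1R/H2R 1.0 mM, H3R/H4R 5.0 mM; H4R plus 100 mM NaCl. [γ-32P]GTP hydrolysis measured over 20 min at 25 °C. pKB from nonlinear sigmoidal fits; duplicate runs.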

Histamine H1 receptor [7] = molecular target: T1, Histamine H1 receptor; test: Antagonist activity at human histamine H1 receptor expressed in Sf9 cells coexpressing RGS4 by steady-state GTPase assay; format: functional; outline: as §2
Histamine H4 receptor [8] = molecular target: T2, Histamine H4 receptor; test: Agonist activity at human histamine H4 receptor expressed in Sf9 cell membrane coexpressing RGS19 protein by steady-state GTPase assay; format: functional
Outline: (§3)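 Sf9 membranes (10-20 μg protein/tube), washed and resuspended in 10 mM Tris-HCl pH 7.4. H2R as hH2R-GsαS fusion; H3R coexpressed with Giα2, Gβ1γ2, RGS4; H4R as hH4R-RGS19 fusion with Giα2, Gβ1γ2. Buffer: 50 mM Tris/HCl pH 7.4, MgCl2 (H2R 1.0 mM; H3R/H4R 5.0 mM), 100 μM EDTA, 100 μM ATP, 100 nM GTP, 100 μM AppNHp, creatine phosphate/kinase, 0.2% BSA; H4R plus 100 mM NaCl.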

Histamine H3 receptor [9] = molecular target: T3, Histamine H3 receptor; test: Displacement of [3H]N-alpah-methylhistamine from human histamine H3 receptor expressed in Sf9 cells; outline: as §1
Histamine H2 receptor [10] = molecular target: T4, Histamine H2 receptor (Homo sapiens, UniProt P25021); test: Antagonist activity at human histamine H2 receptor expressed in Sf9 cells coexpressing GsalphaS protein by steady-state GTPase assay; format: functional; outline: as §2
Histamine H2 receptor [11] = molecular target: T4, Histamine H2 receptor; test: Displacement of [3H]tiotidine from human histamine H2 receptor expressed in Sf9 cells; outline: as §1
Histamine H4 receptor [12] = molecular target: T2, Histamine H4 receptor; test: Agonist activity at human histamine H4 receptor expressed in Sf9 cells coexpressing RGS19 protein by steady-state GTPase assay; format: functional; outline: as §3
Histamine H4 receptor [13] = molecular target: T2, Histamine H4 receptor; test: Antagonist activity at human histamine H4 receptor expressed in Sf9 cells coexpressing RGS19 protein by steady-state GTPase assay; format: functional; outline: as §2
Histamine H2 receptor [14] = molecular target: T4, Histamine H2 receptor; test: Agonist activity at human histamine H2 receptor expressed in Sf9 cells coexpressing GsalphaS protein by steady-state GTPase assay; format: functional; outline: as §3
Histamine H2 receptor [15] = molecular target: T4, Histamine H2 receptor; test: Agonist activity at human histamine H2 receptor expressed in Sf9 cells coexpressing GsalphaS protein at 1 mM by steady-state GTPase assay; format: functional
Histamine H1 receptor [16] = molecular target: T1, Histamine H1 receptor; test: Agonist activity at human histamine H1 receptor expressed in Sf9 cells coexpressing RGS4 by steady-state GTPase assay; format: functional
Histamine H2 receptor [17] = molecular target: T4, Histamine H2 receptor; test: Antagonist activity at human histamine H2 receptor expressed in Sf9 cells coexpressing GsalphaS protein by steady-state GTPase assay
Histamine H4 receptor [18] = molecular target: T2, Histamine H4 receptor; settings: Sf9
Histamine H3 receptor [19] = molecular target: T3, Histamine H3 receptor; test: Agonist activity at human histamine H3 receptor expressed in Sf9 cells coexpressing Gialpha-2-Gbeta-1-gamma-2 and RGS4 proteins protein by steady-state GTPase assay; format: functional; outline: as §3

T1 sequence (P35367 whole entry): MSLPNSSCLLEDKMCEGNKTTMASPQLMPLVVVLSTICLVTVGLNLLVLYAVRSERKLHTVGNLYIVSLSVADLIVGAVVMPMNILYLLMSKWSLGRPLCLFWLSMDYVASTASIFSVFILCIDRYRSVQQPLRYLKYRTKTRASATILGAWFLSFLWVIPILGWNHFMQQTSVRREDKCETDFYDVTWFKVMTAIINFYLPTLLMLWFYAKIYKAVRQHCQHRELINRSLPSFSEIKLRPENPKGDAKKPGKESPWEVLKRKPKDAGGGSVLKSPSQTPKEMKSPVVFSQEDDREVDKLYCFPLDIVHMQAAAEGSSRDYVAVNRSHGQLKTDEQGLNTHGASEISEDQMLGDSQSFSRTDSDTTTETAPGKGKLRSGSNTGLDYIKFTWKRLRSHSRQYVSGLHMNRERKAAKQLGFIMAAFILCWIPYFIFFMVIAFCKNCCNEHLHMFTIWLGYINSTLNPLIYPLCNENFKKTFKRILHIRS
T2 sequence (Q9H3N8 whole entry): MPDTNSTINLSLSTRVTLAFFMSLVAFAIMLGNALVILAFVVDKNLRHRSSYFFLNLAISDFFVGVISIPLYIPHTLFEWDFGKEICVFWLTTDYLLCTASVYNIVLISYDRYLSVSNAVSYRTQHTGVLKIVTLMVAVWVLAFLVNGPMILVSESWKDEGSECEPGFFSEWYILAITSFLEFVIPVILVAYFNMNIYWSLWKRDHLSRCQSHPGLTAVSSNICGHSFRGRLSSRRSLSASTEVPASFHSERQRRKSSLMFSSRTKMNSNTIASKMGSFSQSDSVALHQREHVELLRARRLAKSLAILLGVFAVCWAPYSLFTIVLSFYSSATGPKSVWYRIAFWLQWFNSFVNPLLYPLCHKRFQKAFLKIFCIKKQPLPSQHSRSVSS
T3 sequence (Q9Y5N1 whole entry, the tested form may be a part): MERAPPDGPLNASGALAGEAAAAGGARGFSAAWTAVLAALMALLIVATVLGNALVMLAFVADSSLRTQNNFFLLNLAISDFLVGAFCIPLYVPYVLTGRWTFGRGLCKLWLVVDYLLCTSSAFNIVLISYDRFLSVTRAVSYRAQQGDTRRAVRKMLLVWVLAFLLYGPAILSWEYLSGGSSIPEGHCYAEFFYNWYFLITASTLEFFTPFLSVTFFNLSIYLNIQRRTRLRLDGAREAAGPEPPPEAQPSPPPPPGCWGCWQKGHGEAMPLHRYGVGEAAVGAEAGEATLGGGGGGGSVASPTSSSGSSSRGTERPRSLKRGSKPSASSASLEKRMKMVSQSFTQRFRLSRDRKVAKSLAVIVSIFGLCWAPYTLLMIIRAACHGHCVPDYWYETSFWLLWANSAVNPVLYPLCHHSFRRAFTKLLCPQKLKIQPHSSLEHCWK
T4 sequence (P25021 whole entry): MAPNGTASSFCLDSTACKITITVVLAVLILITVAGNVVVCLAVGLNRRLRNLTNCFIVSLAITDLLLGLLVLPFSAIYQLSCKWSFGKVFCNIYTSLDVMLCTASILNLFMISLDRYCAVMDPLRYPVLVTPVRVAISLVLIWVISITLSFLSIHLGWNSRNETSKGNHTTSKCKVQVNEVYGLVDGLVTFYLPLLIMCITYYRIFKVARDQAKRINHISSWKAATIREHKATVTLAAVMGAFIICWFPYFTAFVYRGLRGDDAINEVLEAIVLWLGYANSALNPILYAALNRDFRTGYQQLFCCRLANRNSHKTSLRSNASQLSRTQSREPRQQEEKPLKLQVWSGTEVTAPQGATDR

| Compound | pKb (Histamine H3 receptor [6]) | pKb (Histamine H2 receptor [10]) | EC50 (Histamine H4 receptor [12]) [nM] | pKb (Histamine H4 receptor [13]) | also measured |
| --- | --- | --- | --- | --- | --- |
| N#C/N=C(/NCCCCc1c[nH]cn1)NCCSc1ccccc1 | 6 | < 5 | 33.9 |  | Ki (Histamine H1 receptor [1]): 25.7 µM; Selectivity ratio (Homo sapiens [2]): 450; Selectivity ratio (Homo sapiens [3]): 70; Selectivity ratio (Homo sapiens [4]): 30; Ki (Histamine H4 receptor [5]): 57.5 nM; pKb (Histamine H1 receptor [7]): < 5; Activity (Histamine H4 receptor [8]): > 10 nM; Ki (Histamine H3 receptor [9]): 525 nM; Ki (Histamine H2 receptor [11]): 4.07 µM |
| NC(=O)/N=C(\NCCCCc1c[nH]cn1)NCCCc1ccccc1 | 6.44 |  |  | 7.07 | Activity (Histamine H4 receptor [12]): inactive |
| N#C/N=C(/NCCCCc1c[nH]cn1)NCCC(c1ccccc1)c1ccccc1 |  | 5 |  | 5.6 |  |
| N#CNC(=NCCCCc1cnc[nH]1)NCCCc1ccccc1 |  |  | 151 |  |  |
| Cc1ccc(S(=O)(=O)NC(=N)NCCCc2c[nH]cn2)cc1 | 6.11 |  |  | 5.85 | EC50 (Histamine H2 receptor [14]): 12 µM; pKb (Histamine H1 receptor [7]): < 5 |
| N#C/N=C(/NCCCCc1c[nH]cn1)NCCCc1cccnc1 | 6.19 | 5.92 | 1200 |  |  |
| N#C/N=C(/NCCCC1CCCCC1)NCCc1c[nH]cn1 |  |  |  | 5.57 |  |
| N#C/N=C(/NCCCc1c[nH]cn1)NCCc1ccccc1 |  | < 5 |  | 5.32 | Activity (Histamine H2 receptor [15]): inactive |
| N#C/N=C(/NCCCc1c[nH]cn1)NCCc1c[nH]c2ccccc12 |  | < 5 |  | 5.37 | Activity (Histamine H2 receptor [15]): inactive |
| Cc1nc[nH]c1CCN [4-METHYLHISTAMINE] |  |  | 70.8 |  | Activity (Histamine H2 receptor [15]): inactive; EC50 (Histamine H1 receptor [16]): 15.8 µM; EC50 (Histamine H2 receptor [14]): 2.88 µM |
| NC(=O)/N=C(/NCCCCc1ccccc1)NCCCc1c[nH]cn1 | 6.51 |  |  | 6.33 |  |
| CCN/C(=N\C#N)NCCCCc1c[nH]cn1 | 5.54 | < 5 | 708 |  | pKb (Histamine H1 receptor [7]): < 5 |
| N#C/N=C(/NCCCCc1c[nH]cn1)NCCCc1ccc(F)cc1 | 6.11 | 5.28 |  | 6.59 |  |
| N#C/N=C(/NCCCCc1c[nH]cn1)NCCCC1CCCCC1 | 5.82 | < 5 |  | 6.35 |  |
| N#C/N=C(\NCCc1ccccc1)NCCc1c[nH]cn1 |  |  |  | 5.18 | Activity (Histamine H2 receptor [15]): inactive |
| N#C/N=C(/NCCCCc1c[nH]cn1)NCCCc1ccncc1 | 6.11 | 5.11 |  |  |  |
| N#C/N=C(/NCCCCc1c[nH]cn1)NCCCc1ccccc1 | 5.64 | 5.25 |  |  | pKb (Histamine H1 receptor [7]): < 5 |
| N#C/N=C(\NCCCCc1ccccc1)NCCCc1c[nH]cn1 |  | 5.03 |  | 5.22 | EC50 (Histamine H2 receptor [14]): 8.91 µM |
| N#CNC(=NCCCCc1cnc[nH]1)NCCCc1ccncc1 |  |  | 2570 |  |  |
| N#C/N=C(/NCCc1c[nH]cn1)NCCC(c1ccccc1)c1ccccc1 |  | < 5 |  | < 5 |  |
| N#C/N=C(/NCCCCc1c[nH]cn1)NCCCc1ccccn1 | 5.89 | 5.48 | 575 |  |  |
| N#C/N=C(\N)NCCCCc1c[nH]cn1 |  | < 5 |  |  |  |
| N=C(NCCCc1c[nH]cn1)NS(=O)(=O)CCc1ccccc1 | 6.57 |  |  | 5.85 | EC50 (Histamine H2 receptor [14]): 12 µM |
| NC(=O)NC(=NCCCc1cnc[nH]1)NCCCCc1ccccc1 |  |  |  |  | EC50 (Histamine H2 receptor [14]): 0.38 µM |
| CC(C)CN/C(=N\C#N)NCCCCCc1c[nH]cn1 | 6.57 | < 5 |  | 6.51 |  |
| Cc1[nH]cnc1CSCCN/C(=N/C#N)NCCC(c1ccccc1)c1ccccc1 |  |  | > 10000 |  | pKb (Histamine H2 receptor [17]): 5.8 |
| N#C/N=C(/NCCCCc1c[nH]cn1)NCCc1ccccc1 | 5.82 | 5 | 1100 |  |  |
| N#C/N=C(/NCCCc1c[nH]cn1)NCCCC1CCCCC1 |  | < 5 |  | 5.82 |  |

| Compound | pKb (Histamine H3 receptor [6]) | pKb (Histamine H2 receptor [10]) | EC50 (Histamine H4 receptor [12]) [nM] | pKb (Histamine H4 receptor [13]) | also measured |
| --- | --- | --- | --- | --- | --- |
| CC(C)N/C(=N\C#N)NCCCCc1c[nH]cn1 | 5.49 | < 5 | 331 |  | pKb (Histamine H1 receptor [7]): < 5 |
| N#C/N=C(/NCCCCc1c[nH]cn1)NCCc1c[nH]c2ccccc12 | 6.77 | < 5 |  | 5.8 |  |
| CN/C(=N\C#N)NCCCCc1c[nH]cn1 | 5.68 | < 5 | 955 |  | pKb (Histamine H1 receptor [7]): < 5 |
| NC(=O)/N=C(/NCCCc1ccccc1)NCCc1c[nH]cn1 | 8.42 |  |  | 5.89 | EC50 (Histamine H2 receptor [14]): 2 µM; pKb (Histamine H1 receptor [7]): < 5 |
| CC(C)CN/C(=N\C#N)NCCCCc1c[nH]cn1 | 5.47 | < 5 | 120 |  | pKb (Histamine H1 receptor [7]): < 5 |
| N#C/N=C(/NCCCCCc1c[nH]cn1)NCCCc1ccccc1 | 6.55 | 5.28 |  | 6.96 |  |
| NC(=O)/N=C(/NCCCc1ccccc1)NCCCc1c[nH]cn1 | 6.23 |  |  | 6.77 | pKb (Histamine H1 receptor [7]): < 5 |
| N#C/N=C(/NCCCc1ccccc1)NCCc1c[nH]cn1 | 5.18 |  |  | < 5 | EC50 (Histamine H2 receptor [14]): > 10 µM; pKb (Histamine H1 receptor [7]): < 5 |
| N#C/N=C(/NCCCc1c[nH]cn1)NCCC(c1ccccc1)c1ccccc1 |  | < 5 |  | < 5 |  |
| NC(=O)NC(=NCCCc1cnc[nH]1)NCCCc1ccccc1 |  |  |  |  | EC50 (Histamine H2 receptor [14]): 0.646 µM |
| CC(CCN/C(=N\C#N)NCCCCc1c[nH]cn1)c1ccccc1 (stereo unspecified) | 6.19 | < 5 |  |  | pKb (Histamine H1 receptor [7]): < 5 |
| N#C/N=C(\NCCCCc1ccccc1)NCCCCc1c[nH]cn1 | 5.54 | 5.03 |  | 6.34 |  |
| CC(C)N/C(=N/C#N)NCCCCCc1c[nH]cn1 | 6.47 | 5.57 |  | 6.25 |  |
| NC(=O)N=C(NCCCCc1c[nH]cn1)NCCCc1ccccc1 |  |  |  |  | EC50 (Histamine H2 receptor [14]): 0.437 µM |
| N#C/N=C(\NCCCc1ccccc1)NCCCc1c[nH]cn1 | 5.72 | 5.25 | 759 |  | EC50 (Histamine H2 receptor [14]): 14.1 µM |
| CC(CCNC(=NCCCCc1cnc[nH]1)NC#N)c1ccccc1 (stereo unspecified) |  |  | 141 |  |  |
| N#C/N=C(\NCCCCCc1c[nH]cn1)NCCSc1ccccc1 | 6.74 | 5.21 |  | 6.85 |  |
| N#C/N=C(/NCCCc1c[nH]cn1)NCCSc1ccccc1 |  | < 5 | 1290 |  | EC50 (Histamine H2 receptor [14]): 7.24 µM |
| N#C/N=C(\NCCSc1ccccc1)NCCc1c[nH]cn1 |  | < 5 |  | 5.05 |  |
| N/C(=N/CCc1ccc(I)cc1)SCCCc1cnc[nH]1 |  |  |  |  | Kinact (Histamine H4 receptor [18]): 13 nM |
| N#C/N=C(/NCCCCc1ccccc1)NCCc1c[nH]cn1 |  | < 5 | > 10000 |  | pKb (Histamine H2 receptor [17]): < 5 |
| Cc1[nH]cnc1CSCCN/C(=N\C#N)NCCCc1ccccc1 |  | 5.74 |  | < 5 |  |
| CN/C(=N\C#N)NCCCCCc1c[nH]cn1 | 6.38 | 5.66 |  | 6.54 |  |
| N#CNC(=NCCc1cnc[nH]1)NCCCC1CCCCC1 |  |  |  |  | EC50 (Histamine H2 receptor [14]): 3.89 µM |
| CCN/C(=N/C#N)NCCCCCc1c[nH]cn1 | 6.92 | 5.37 |  | 6.47 |  |
| N#CNC(N)=NCCCCc1cnc[nH]1 |  |  | 170 |  | EC50 (Histamine H3 receptor [19]): 251 nM |
| N#C/N=C(\NCCc1c[nH]cn1)NCCc1c[nH]c2ccccc12 |  |  |  | < 5 | pKb (Histamine H2 receptor [17]): < 5 |
